Key:
[1] = tested on: DU-145; assay: Induction of apoptosis in human DU145 cells at 10 uM assessed as dead cell level after 72 hrs by AnnexinV conjugated 7- AAD staining by flow cytometry; format: functional
How it was run: (§1)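 Du145 human prostate carcinoma cells exposed to compound for 72 h, then stained with Annexin V and 7-AAD and analysed by flow cytometry. Annexin V detects phosphatidylserine externalised to the outer membrane leaflet, and 7-AAD enters only membrane-compromised cells. Dead cells were those positive for both stains. Untreated cells served as control.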

[2] = tested on: DU-145; assay: Induction of apoptosis in human DU145 cells at 10 uM assessed as live cell level after 72 hrs by AnnexinV conjugated 7- AAD staining by flow cytometry; format: functional
How it was run: (§2)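 Du145 cells were treated for 72 h and stained with Annexin V conjugate plus 7-AAD. Flow cytometry read PS externalization and membrane integrity, scoring cells as live (double negative), early apoptotic, or late apoptotic/necrotic (double positive). Untreated cells served as the control.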

[3] = tested on: HT-29; assay: Antiproliferative activity against human HT-29 cells after 72 hrs by MTT assay; format: functional, cell-based; conditions: HT-29, 72 h
[4] = tested on: DU-145; assay: Induction of apoptosis in human DU145 cells at 5 uM assessed as late apoptosis/ necrotic cells level after 72 hrs by AnnexinV conjugated 7- AAD staining by flow cytometry; format: functional; how it was run: as §2
[5] = tested on: KB; assay: Antiproliferative activity against human KB cells after 72 hrs by MTT assay; format: functional, cell-based
[6] = tested on: IMR-90; assay: Antiproliferative activity against human IMR90 cells after 72 hrs by MTT assay; format: cell-based; conditions: IMR-90, 72 h
[7] = tested on: DU-145; assay: Induction of apoptosis in human DU145 cells at 5 uM assessed as live cell level after 72 hrs by AnnexinV conjugated 7- AAD staining by flow cytometry; format: functional; how it was run: as §2
[8] = tested on: OS-RC-2; assay: Antiproliferative activity against human OS-RC2 cells after 72 hrs by MTT assay; format: functional, cell-based; conditions: OS-RC-2, 72 h
[9] = Antiproliferative activity against human L78 cells after 72 hrs by MTT assay; format: functional, cell-based; conditions: L78, 72 h
[10] = tested on: MOLT-4; assay: Antiproliferative activity against human MOLT4 cells after 72 hrs by MTT assay; format: functional, cell-based; conditions: MOLT-4, 72 h
[11] = tested on: SGC-7901; assay: Antiproliferative activity against human SGC7901 cells after 72 hrs by MTT assay; format: functional, cell-based; conditions: SGC-7901, 72 h
[12] = tested on: HepG2; assay: Antiproliferative activity against human HepG2 cells after 72 hrs by MTT assay; format: functional, cell-based; conditions: HepG2, 72 h
[13] = tested on: HeLa; assay: Antiproliferative activity against human HeLa cells after 72 hrs by MTT assay; format: functional, cell-based
[14] = tested on: MCF7; assay: Antiproliferative activity against human MCF7 cells after 72 hrs by MTT assay; format: functional, cell-based; conditions: MCF7, 72 h
[15] = tested on: DU-145; assay: Growth inhibition of human DU145 cells after 72 hrs by MTT assay; format: functional, cell-based; conditions: DU-145, 72 h
How it was run: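 Du145 human prostate carcinoma cells were screened by MTT cell-growth inhibition assay. IC50 values are means of three experiments.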

[16] = tested on: U-251; assay: Antiproliferative activity against human U251 cells after 72 hrs by MTT assay; format: functional, cell-based; conditions: U-251, 72 h
[17] = tested on: DU-145; assay: Induction of apoptosis in human DU145 cells at 5 uM assessed as early apoptosis level after 72 hrs by AnnexinV conjugated 7- AAD staining by flow cytometry; format: functional; how it was run: as §2
[18] = tested on: A549; assay: Antiproliferative activity against human A549 cells after 72 hrs by MTT assay; format: functional, cell-based; conditions: A549, 72 h
[19] = tested on: DU-145; assay: Induction of apoptosis in human DU145 cells at 5 uM assessed as dead cell level after 72 hrs by AnnexinV conjugated 7- AAD staining by flow cytometry; format: functional; how it was run: as §1
[20] = tested on: DU-145; assay: Induction of apoptosis in human DU145 cells at 10 uM assessed as late apoptosis/ necrotic cells level after 72 hrs by AnnexinV conjugated 7- AAD staining by flow cytometry; format: functional; how it was run: as §2
[21] = tested on: HT-1080; assay: Antiproliferative activity against human HT1080 cells after 72 hrs by MTT assay; format: functional, cell-based; conditions: HT-1080, 72 h
[22] = tested on: DU-145; assay: Induction of apoptosis in human DU145 cells at 10 uM assessed as early apoptosis level after 72 hrs by AnnexinV conjugated 7- AAD staining by flow cytometry; format: functional; how it was run: as §2

SMILES: Cc1ccccc1C1CCN(C2=CC(=O)c3cccc(O)c3C2=O)CC1
- Activity [1]: 0.42%
- Activity [2]: 0.96%
- IC50 [3]: 6.7 µM
- Activity [4]: 34.39%
- IC50 [5]: 4.4 µM
- IC50 [6]: > 50 µM
- Activity [7]: 51.4%
- IC50 [8]: 3.2 µM
- IC50 [9]: 4.4 µM
- IC50 [10]: > 50 µM
- IC50 [11]: 3.9 µM
- IC50 [12]: 16.6 µM
- IC50 [13]: 9.7 µM
- IC50 [14]: 8.9 µM
- IC50 [15]: 2.5 µM
- IC50 [16]: 30.4 µM
- Activity [17]: 10.31%
- IC50 [18]: 5.2 µM
- Activity [19]: 3.9%
- Activity [20]: 84.32%
- IC50 [21]: > 50 µM
- Activity [22]: 14.31%

SMILES: Cc1ccccc1C1CCN(C2=CC(=O)c3ccccc3C2=O)CC1
- IC50 [15]: 6.1 µM

SMILES: COc1cccc(N2CCN(C3=CC(=O)c4ccccc4C3=O)CC2)c1
- IC50 [15]: 15 µM

SMILES: O=C1C=C(N2CCN(c3ccc(Cl)cc3)CC2)C(=O)c2ccccc21
- IC50 [15]: 29.5 µM

SMILES: O=C1C=C(N2CCC(c3ccc(Cl)cc3)CC2)C(=O)c2ccccc21
- IC50 [15]: 7.3 µM

SMILES: O=C1C=C(N2CCN(c3cccc(Cl)c3)CC2)C(=O)c2ccccc21
- IC50 [15]: 8.3 µM

SMILES: O=C1C=C(N2CCC(c3ccc(Cl)cc3)CC2)C(=O)c2c(O)cccc21
- Activity [1]: 1.21%
- Activity [2]: 1.95%
- IC50 [3]: 6.9 µM
- Activity [4]: 35.95%
- IC50 [5]: 14 µM
- IC50 [6]: > 50 µM
- Activity [7]: 52.14%
- IC50 [8]: 5.2 µM
- IC50 [9]: 40.6 µM
- IC50 [10]: > 50 µM
- IC50 [11]: > 50 µM
- IC50 [12]: 5.4 µM
- IC50 [13]: 18.2 µM
- IC50 [14]: 20.5 µM
- IC50 [15]: 2.6 µM
- IC50 [16]: 6.1 µM
- Activity [17]: 7.22%
- IC50 [18]: 17.2 µM
- Activity [19]: 4.69%
- Activity [20]: 87.96%
- IC50 [21]: 22.4 µM
- Activity [22]: 8.88%

SMILES: O=C1C=C(N2CCN(c3ccc(F)cc3)CC2)C(=O)c2c(O)cccc21
- IC50 [15]: 8.4 µM

SMILES: COc1ccccc1N1CCN(C2=CC(=O)c3ccccc3C2=O)CC1
- IC50 [15]: 8 µM

SMILES: COc1ccc(N2CCN(C3=CC(=O)c4ccccc4C3=O)CC2)cc1OC
- IC50 [15]: 17.8 µM

SMILES: O=C1C(N2CCN(c3ccc(F)cc3)CC2)=CC(=O)c2c(O)cccc21
- IC50 [15]: 22.4 µM

SMILES: O=C1C=C(N2CCN(c3ccccc3Cl)CC2)C(=O)c2ccccc21
- Activity [1]: 3.1%
- Activity [2]: 85.3%
- IC50 [3]: 18.9 µM
- Activity [4]: 3.65%
- IC50 [5]: 3.7 µM
- IC50 [6]: > 50 µM
- Activity [7]: 91.36%
- IC50 [8]: 8.9 µM
- IC50 [9]: 28.8 µM
- IC50 [10]: > 50 µM
- IC50 [11]: 41.8 µM
- IC50 [12]: 11.1 µM
- IC50 [13]: 11.3 µM
- IC50 [14]: 10.3 µM
- IC50 [15]: 2.9 µM
- IC50 [16]: 30.8 µM
- Activity [17]: 1.01%
- IC50 [18]: 10.3 µM
- Activity [19]: 3.99%
- Activity [20]: 9.71%
- IC50 [21]: 15.4 µM
- Activity [22]: 1.89%

SMILES: Cc1ccc(N2CCN(C3=CC(=O)c4ccccc4C3=O)CC2)cc1
- IC50 [15]: 8.2 µM

SMILES: COc1cc(N2CCN(C3=CC(=O)c4ccccc4C3=O)CC2)cc(OC)c1OC
- IC50 [15]: 11.6 µM

SMILES: O=C1C(N2CCN(c3ccccc3)CC2)=CC(=O)c2c(O)cccc21
- IC50 [15]: 15.2 µM

— ChEMBL document CHEMBL1782036, “Atovaquone derivatives as potent cytotoxic and apoptosis inducing agents” (Bioorg Med Chem Lett, 2009)
